Results of several laboratories.
Protocols differ between the studies behind these lines.
blaNDM-1: Metallo-beta-lactamase type 2 (blaNDM-1, Klebsiella pneumoniae, UniProt C7C422)
HTR2C: 5-hydroxytryptamine receptor 2C (HTR2C, Homo sapiens, UniProt P28335)
HTR2B: 5-hydroxytryptamine receptor 2B (HTR2B, Homo sapiens, UniProt P41595)
HLA class I histocompatibility antigen, B alpha chain: HLA class I histocompatibility antigen, B alpha chain (Homo sapiens, UniProt P01889)
dxs: 1-deoxy-D-xylulose-5-phosphate synthase (dxs, Deinococcus radiodurans, UniProt Q9RUB5)

`CN(Cc1ccccc1)C(=O)Oc1nsnc1N1CCCCC1` gave an IC50 of 5.6 µM (Monoglyceride lipase (MGLL, Homo sapiens, UniProt Q99685); enzyme activity, inhibitor).
`CSCC[C@H](NC(=O)[C@H](Cc1c[nH]c2ccccc12)NC(=O)CNC(=O)[C@H](Cc1ccc(O)cc1)NC(=O)[C@H](C)NC(=O)[C@@H](CCC(=O)O)NC(=O)CN1CCN(CC(=O)O)CCN(CC(=O)O)CCN(CC(=O)O)CC1)C(=O)N[C@@H](CC(=O)O)C(=O)N(C)[C@@H](Cc1ccccc1)C(N)=O` gave an IC50 of 0.0404 µM (Gastrin/cholecystokinin type B receptor (CCKBR, Homo sapiens, UniProt P32239); ligand displacement, radioligand).
`O=C(Cc1ccccc1)N[C@H](C(=O)O)[C@@H]1N=C(C(=O)O)C(CSC(C(=O)O)c2ccccc2)CS1` (stereo partly shown) gave an IC50 of > 100 µM (blaNDM-1; enzyme activity, inhibitor, absorbance).
`COc1cc(CC(C)N)c(OC)cc1I` (racemic) has an IC50 of 0.00046 µM (HTR2C; ligand displacement, radioligand).
The IC50 of `CC(C)C[C@H](NC(=O)[C@H](Cc1ccccc1)NC(=O)c1cnccn1)B(O)O` is reported as > 33 µM (Complement C1r subcomponent (Homo sapiens, UniProt P00736); enzyme activity, inhibitor).
For `Ic1ccccc1CN[C@@H]1C2CCN(CC2)[C@@H]1C(c1ccccc1)c1ccccc1` (racemic), the IC50 was 0.00725 µM (Substance-P receptor (TACR1, Homo sapiens, UniProt P25103); ligand displacement, radioligand).
For `OCC(S)CS` (stereo not shown), the IC50 was 4.21 µM (blaNDM-1; enzyme activity, inhibitor, fluorescence).
The IC50 of `C[C@H](N)[C@H](O)c1cccc(O)c1` is reported as 7.38 µM (HTR2B; ligand displacement, radioligand).
The IC50 of `CC[C@H](C)[C@H](NC(=O)[C@@H]1CCCN1C(=O)[C@@H](NC(=O)[C@H](CC(C)C)NC(=O)[C@H](CCC(N)=O)NC(=O)[C@H](Cc1ccccc1)NC(=O)[C@H](C)NC(=O)[C@@H](N)CCCCN)[C@@H](C)O)C(=O)N[C@@H](C)C(=O)N[C@H](C(=O)O)C(C)C` is reported as 8.6 µM (HLA class I histocompatibility antigen, B alpha chain; ligand displacement, radioligand).
The IC50 of `CN1CCN(CC/C=C2/c3ccccc3Sc3ccc(S(=O)(=O)N(C)C)cc32)CC1` is reported as 2.8 µM (HTR2C; ligand displacement, radioligand).
With `CC[C@H](C)[C@H](NC(=O)[C@H](CC(C)C)NC(=O)CN)C(=O)N[C@H](C(=O)N[C@@H](CC(C)C)C(=O)N[C@@H](CO)C(=O)N[C@@H](Cc1ccc(O)cc1)C(=O)N[C@@H](Cc1c[nH]cn1)C(=O)N[C@@H](CC(C)C)C(=O)O)[C@@H](C)O` the IC50 was 14.3 µM (HLA class I histocompatibility antigen, B alpha chain; ligand displacement, radioligand).
With `CC(=O)c1cc(O)c2ccccc2c1O` the IC50 was 63.3 µM (mRNA cap guanine-N(7) methyltransferase (RNMT, Homo sapiens, UniProt O43148); enzyme activity, inhibitor).
For `OCCN(CCO)c1nc(N2CCCCC2)c2nc(N(CCO)CCO)nc(N3CCCCC3)c2n1`, the IC50 was > 10 µM (blaNDM-1; enzyme activity, inhibitor).
The IC50 of `C[C@H](N)Cn1ncc2ccc3c(c21)CCCO3` is reported as 7.2 µM (D(3) dopamine receptor (Drd3, Rattus norvegicus, UniProt P19020); ligand displacement, radioligand).
`Cc1c2ccncc2c(C)c2c1[nH]c1ccccc12` gave an IC50 of > 30 µM (blaNDM-1; enzyme activity, inhibitor).
With `CCCCCNC(=N)N/N=C/c1c[nH]c2ccc(OC)cc12` the IC50 was 0.008 µM (HTR2B; ligand displacement, radioligand).
`CSCC[C@H](NC(=O)[C@H](CCC(N)=O)NC(=O)[C@H](C)NC(=O)[C@H](CO)NC(=O)[C@@H](N)CO)C(=O)N[C@@H](CC(N)=O)C(=O)N[C@@H](CC(C)C)C(=O)N[C@@H](CC(N)=O)C(=O)N[C@H](C(=O)N[C@@H](Cc1ccccc1)C(=O)N[C@@H](CC(C)C)C(=O)N[C@@H](CC(N)=O)C(=O)O)[C@@H](C)O` gave an IC50 of 49 µM (dxs; enzyme activity, inhibitor, absorbance; pH 7.6, with preincubation).
`c1ccc(CN(CCN(Cc2ccccn2)Cc2ccccn2)Cc2ccccn2)nc1` has an IC50 of 0.644 µM (blaNDM-1; enzyme activity, inhibitor, fluorescence).
`CC(C)[C@H](NC(=O)[C@@H](NC(=O)[C@@H](NC(=O)[C@@H](NC(=O)[C@@H](NC(=O)[C@H](Cc1ccccc1)NC(=O)[C@H](CCC(=O)O)NC(=O)[C@@H](N)CC(=O)O)C(C)C)C(C)C)C(C)C)[C@@H](C)O)C(=O)O` gave an IC50 of 52.8 µM (HLA class I histocompatibility antigen, B alpha chain; ligand displacement, radioligand).
The IC50 of `CSCC[C@H](NC(=O)[C@H](C)NC(=O)[C@H](CC(C)C)NC(=O)[C@H](C)NC(=O)[C@H](Cc1c[nH]c2ccccc12)NC(=O)[C@H](C)NC(=O)[C@@H](NC(=O)[C@@H]1CCCN1C(=O)[C@H](CO)NC(=O)[C@H](CO)NC(=O)[C@@H](N)CO)C(C)C)C(=O)N[C@@H](CCCNC(=N)N)C(=O)O` is reported as 9.5 µM (dxs; enzyme activity, inhibitor, absorbance).
The IC50 of `O=C(O)c1cccc(C(=O)O)n1` is reported as 4.26 µM (blaNDM-1; enzyme activity, inhibitor, fluorescence).
`CC[C@H](C)[C@H](NC(=O)[C@H](CCCNC(=N)N)NC(=O)[C@@H]1CCCN1C(=O)[C@H](C)N)C(=O)N[C@H](C(=O)N[C@@H](Cc1ccccc1)C(=O)NCC(=O)NCC(=O)N1CCC[C@H]1C(=O)O)[C@@H](C)O` has an IC50 of 0.059 µM (HLA class I histocompatibility antigen, B alpha chain; ligand displacement, radioligand).
